Reference: ChEMBL document CHEMBL4477266, “Discovery of N-(benzyloxy)-1,3-diphenyl-1H-pyrazole-4-carboxamide derivatives as potential antiproliferative agents by inhibiting MEK” (Bioorg Med Chem, 2016)

Key:
HeLa = assay: Antiproliferative activity against human HeLa cells after 48 hrs in presence of 10% FBS by MTT method; assay type: functional
Outline: (§1)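 Cells were grown to log phase in DMEM with 10% fetal bovine serum at 37 °C under humidified 5% CO₂. They were seeded at 10⁵ cells/well and left 24 h to reattach. Compounds were added at increasing concentrations with 10% FBS for 48 h. Values are the mean of three independent experiments, each run in triplicate.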

A549 = assay: Antiproliferative activity against human A549 cells after 48 hrs in presence of 10% FBS by MTT method; assay type: functional; details: A549, 48 h; outline: as §1
MCF7 = assay: Antiproliferative activity against human MCF7 cells after 48 hrs in presence of 10% FBS by MTT method; assay type: functional; details: MCF7, 48 h; outline: as §1
[1] = Antiproliferative activity against human 293T cells after 48 hrs in presence of 10% FBS by MTT method; assay type: cell-based; details: 293T (HEK-293T) cells; outline: as §1
[2] = target: T1, Dual specificity mitogen-activated protein kinase kinase 1 (Homo sapiens, UniProt Q02750); assay: Inhibition of MEK1 in […] human A549 cells assessed as reduction in ERK1/2 phosphorylation by ELISA; assay type: cell-based
Target sequence in this assay (Q02750 whole entry, looked up, change not shown): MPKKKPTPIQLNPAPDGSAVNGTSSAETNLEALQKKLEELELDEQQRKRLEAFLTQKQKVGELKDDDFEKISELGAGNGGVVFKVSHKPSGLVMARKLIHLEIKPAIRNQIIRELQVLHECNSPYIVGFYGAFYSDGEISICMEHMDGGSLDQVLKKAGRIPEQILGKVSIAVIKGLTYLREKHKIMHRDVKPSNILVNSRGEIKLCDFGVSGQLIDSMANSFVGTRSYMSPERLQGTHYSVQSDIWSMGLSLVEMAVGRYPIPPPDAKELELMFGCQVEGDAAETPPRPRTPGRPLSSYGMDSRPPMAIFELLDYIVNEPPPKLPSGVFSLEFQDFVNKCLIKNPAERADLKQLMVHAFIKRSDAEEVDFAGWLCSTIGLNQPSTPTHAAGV

[3] = target: Receptor tyrosine-protein kinase erbB-2 (Homo sapiens, UniProt P04626); assay: Inhibition of HER2 (unknown origin)
[4] = target: Vascular endothelial growth factor receptor 2 (Homo sapiens, UniProt P35968); assay: Inhibition of VEGFR2 (unknown origin)
Focal adhesion kinase 1 = Focal adhesion kinase 1 (Homo sapiens, UniProt Q05397); assay: Inhibition of FAK in human MCF7 cells; assay type: cell-based
[5] = target: T1, Dual specificity mitogen-activated protein kinase kinase 1; assay: Inhibition of recombinant full length human N-terminal GST-tagged C-terminal His6-tagged MEK1 expressed in Escherichia coli using myelin basic protein as substrate in presence of activated BRAF and ERK2 by ELISA
Target sequence in this assay (Q02750 whole entry): as the sequence (Q02750 whole entry, looked up, change not shown) above

Aurora kinase A = target: T2, Aurora kinase A (Homo sapiens, UniProt O14965); assay: Inhibition of Aurora A (unknown origin)
T2 sequence (O14965 whole entry): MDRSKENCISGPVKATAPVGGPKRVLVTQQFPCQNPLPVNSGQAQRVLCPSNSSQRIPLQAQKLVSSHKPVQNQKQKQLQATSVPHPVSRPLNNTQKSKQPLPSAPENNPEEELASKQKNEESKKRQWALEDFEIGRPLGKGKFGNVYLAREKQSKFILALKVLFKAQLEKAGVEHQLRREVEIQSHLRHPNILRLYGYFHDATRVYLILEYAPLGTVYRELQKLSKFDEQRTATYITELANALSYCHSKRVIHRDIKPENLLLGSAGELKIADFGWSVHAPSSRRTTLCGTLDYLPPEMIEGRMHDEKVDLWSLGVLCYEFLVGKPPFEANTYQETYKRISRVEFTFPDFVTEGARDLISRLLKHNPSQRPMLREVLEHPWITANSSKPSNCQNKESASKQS

[6] = target: Epidermal growth factor receptor (Homo sapiens, UniProt P00533); assay: Inhibition of EGFR (unknown origin)
Epidermal growth factor receptor, sequence (P00533 whole entry): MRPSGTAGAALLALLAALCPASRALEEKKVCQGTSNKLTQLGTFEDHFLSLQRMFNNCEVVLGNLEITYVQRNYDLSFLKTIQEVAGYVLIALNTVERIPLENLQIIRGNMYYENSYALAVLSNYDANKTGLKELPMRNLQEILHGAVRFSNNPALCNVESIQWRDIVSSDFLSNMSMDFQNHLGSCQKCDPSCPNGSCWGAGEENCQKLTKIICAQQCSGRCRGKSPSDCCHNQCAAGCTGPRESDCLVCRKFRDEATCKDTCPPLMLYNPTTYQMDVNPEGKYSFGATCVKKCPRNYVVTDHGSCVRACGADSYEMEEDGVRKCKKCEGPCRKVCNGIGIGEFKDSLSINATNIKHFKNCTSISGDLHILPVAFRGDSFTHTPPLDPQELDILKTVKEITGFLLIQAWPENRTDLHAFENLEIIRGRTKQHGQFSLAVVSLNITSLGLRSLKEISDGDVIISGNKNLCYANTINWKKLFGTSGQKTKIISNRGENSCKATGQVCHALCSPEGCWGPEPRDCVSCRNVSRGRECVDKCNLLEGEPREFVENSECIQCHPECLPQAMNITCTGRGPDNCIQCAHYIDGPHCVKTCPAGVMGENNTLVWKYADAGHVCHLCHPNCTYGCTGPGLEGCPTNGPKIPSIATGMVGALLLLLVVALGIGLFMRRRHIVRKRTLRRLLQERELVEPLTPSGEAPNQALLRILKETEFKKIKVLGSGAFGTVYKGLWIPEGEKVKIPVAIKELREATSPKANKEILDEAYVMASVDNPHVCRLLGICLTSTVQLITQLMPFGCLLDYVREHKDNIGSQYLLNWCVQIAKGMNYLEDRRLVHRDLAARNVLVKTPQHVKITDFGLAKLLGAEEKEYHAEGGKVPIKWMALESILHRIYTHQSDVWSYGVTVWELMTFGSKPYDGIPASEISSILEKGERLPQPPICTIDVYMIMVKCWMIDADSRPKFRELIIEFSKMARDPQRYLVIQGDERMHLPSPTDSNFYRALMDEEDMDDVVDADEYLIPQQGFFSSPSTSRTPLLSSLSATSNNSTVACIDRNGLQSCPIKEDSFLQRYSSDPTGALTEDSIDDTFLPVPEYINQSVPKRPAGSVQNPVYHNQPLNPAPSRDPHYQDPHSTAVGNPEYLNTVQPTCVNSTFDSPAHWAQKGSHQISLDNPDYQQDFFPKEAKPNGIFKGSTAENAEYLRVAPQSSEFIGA

Vascular endothelial growth factor receptor 2, sequence (P35968 whole entry): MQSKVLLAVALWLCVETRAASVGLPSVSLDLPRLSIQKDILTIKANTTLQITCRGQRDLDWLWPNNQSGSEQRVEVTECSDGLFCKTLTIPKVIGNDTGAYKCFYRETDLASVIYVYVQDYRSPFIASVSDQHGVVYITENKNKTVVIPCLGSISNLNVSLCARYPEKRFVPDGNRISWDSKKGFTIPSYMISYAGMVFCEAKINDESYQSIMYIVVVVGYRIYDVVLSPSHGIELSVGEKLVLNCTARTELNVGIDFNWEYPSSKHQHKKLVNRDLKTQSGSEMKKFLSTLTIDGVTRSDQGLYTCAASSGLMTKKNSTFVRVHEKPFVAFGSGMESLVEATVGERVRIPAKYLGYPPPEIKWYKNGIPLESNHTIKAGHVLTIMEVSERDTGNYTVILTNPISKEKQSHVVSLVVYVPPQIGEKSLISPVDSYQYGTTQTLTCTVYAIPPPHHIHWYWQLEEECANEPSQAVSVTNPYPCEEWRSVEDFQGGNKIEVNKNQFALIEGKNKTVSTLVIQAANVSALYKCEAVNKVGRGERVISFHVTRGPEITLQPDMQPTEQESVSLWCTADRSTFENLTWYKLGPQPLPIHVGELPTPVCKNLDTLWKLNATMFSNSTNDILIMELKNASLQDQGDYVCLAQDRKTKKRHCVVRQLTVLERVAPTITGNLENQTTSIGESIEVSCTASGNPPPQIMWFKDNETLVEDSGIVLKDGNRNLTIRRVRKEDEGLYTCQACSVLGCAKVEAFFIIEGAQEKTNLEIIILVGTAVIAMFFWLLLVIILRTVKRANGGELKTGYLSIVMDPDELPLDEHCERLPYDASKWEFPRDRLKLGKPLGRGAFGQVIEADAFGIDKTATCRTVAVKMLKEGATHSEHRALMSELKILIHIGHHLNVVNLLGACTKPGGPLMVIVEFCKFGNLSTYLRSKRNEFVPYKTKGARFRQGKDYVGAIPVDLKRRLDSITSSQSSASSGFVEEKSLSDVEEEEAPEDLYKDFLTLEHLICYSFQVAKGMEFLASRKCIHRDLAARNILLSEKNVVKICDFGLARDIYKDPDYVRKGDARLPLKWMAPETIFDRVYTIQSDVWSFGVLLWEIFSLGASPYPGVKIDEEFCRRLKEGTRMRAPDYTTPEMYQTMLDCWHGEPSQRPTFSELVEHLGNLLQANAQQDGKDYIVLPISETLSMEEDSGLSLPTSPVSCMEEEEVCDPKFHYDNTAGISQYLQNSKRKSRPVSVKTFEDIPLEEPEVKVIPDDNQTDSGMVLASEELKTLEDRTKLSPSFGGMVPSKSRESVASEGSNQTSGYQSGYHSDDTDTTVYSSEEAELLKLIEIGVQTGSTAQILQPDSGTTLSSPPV
Focal adhesion kinase 1, sequence (Q05397 whole entry): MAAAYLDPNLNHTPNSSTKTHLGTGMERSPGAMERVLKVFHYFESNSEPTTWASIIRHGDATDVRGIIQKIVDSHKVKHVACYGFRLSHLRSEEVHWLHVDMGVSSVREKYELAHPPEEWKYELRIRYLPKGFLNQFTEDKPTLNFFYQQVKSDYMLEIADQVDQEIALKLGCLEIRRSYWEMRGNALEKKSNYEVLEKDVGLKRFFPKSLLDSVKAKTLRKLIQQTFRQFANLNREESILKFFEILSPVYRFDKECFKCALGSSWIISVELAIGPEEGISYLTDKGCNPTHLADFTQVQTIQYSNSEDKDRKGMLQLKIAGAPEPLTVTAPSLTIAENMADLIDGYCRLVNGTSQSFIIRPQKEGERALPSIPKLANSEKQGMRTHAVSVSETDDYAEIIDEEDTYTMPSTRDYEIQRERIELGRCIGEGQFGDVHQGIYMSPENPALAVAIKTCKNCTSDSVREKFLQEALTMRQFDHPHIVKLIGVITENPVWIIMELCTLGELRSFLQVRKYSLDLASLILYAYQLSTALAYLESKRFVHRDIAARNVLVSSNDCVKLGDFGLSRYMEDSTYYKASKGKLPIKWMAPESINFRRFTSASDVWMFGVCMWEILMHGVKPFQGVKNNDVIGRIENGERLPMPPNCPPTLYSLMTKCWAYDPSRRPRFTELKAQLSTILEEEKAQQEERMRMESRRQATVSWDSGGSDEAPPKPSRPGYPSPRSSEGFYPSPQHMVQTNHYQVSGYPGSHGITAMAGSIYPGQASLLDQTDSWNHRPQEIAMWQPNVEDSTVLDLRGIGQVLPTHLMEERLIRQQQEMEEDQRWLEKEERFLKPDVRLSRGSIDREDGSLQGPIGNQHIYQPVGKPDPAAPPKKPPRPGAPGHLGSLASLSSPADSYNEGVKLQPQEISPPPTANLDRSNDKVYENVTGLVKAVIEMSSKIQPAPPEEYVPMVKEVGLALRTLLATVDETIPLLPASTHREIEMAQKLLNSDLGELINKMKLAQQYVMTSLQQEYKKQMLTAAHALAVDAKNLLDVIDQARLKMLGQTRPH

| Compound | GI50 (HeLa) | GI50 (A549) | GI50 (MCF7) | IC50 [2] | IC50 [3] | IC50 [4] | IC50 (Focal adhesion kinase 1) | IC50 [5] | IC50 (Aurora kinase A) | IC50 [6] | CC50 at 48 h [1] |
| --- | --- | --- | --- | --- | --- | --- | --- | --- | --- | --- | --- |
| O=C(NOCc1ccccc1F)c1cn(-c2ccc(Cl)cc2)nc1-c1ccccc1 | 4.17 µM | 12.1 µM | 15.1 µM | – | – | – | – | – | – | – | 126 µM |
| O=C(NOCc1ccccc1)c1cn(-c2ccccc2)nc1-c1ccccc1 | 8.83 µM | 5 µM | 13.4 µM | – | – | – | – | – | – | – | 122 µM |
| COc1ccc(-n2cc(C(=O)NOCc3ccccc3)c(-c3ccccc3)n2)cc1 | 2.64 µM | 1.94 µM | 2.77 µM | – | – | – | – | – | – | – | 201 µM |
| O=C(NOCc1ccc(Cl)cc1Cl)c1cn(-c2ccc(Cl)cc2)nc1-c1ccccc1 | 5.16 µM | 13.1 µM | 16.2 µM | – | – | – | – | – | – | – | 46.3 µM |
| COc1ccc(-n2cc(C(=O)NOCc3ccccc3F)c(-c3ccccc3)n2)cc1 | 2.9 µM | 2.16 µM | 6 µM | – | – | – | – | – | – | – | 24.6 µM |
| O=C(NOCc1ccccc1F)c1cn(-c2ccc(F)cc2)nc1-c1ccccc1 | 10.3 µM | 17.5 µM | 12 µM | – | – | – | – | – | – | – | 147 µM |
| O=C(NOCc1ccccc1Cl)c1cn(-c2ccc(Cl)cc2)nc1-c1ccccc1 | 8.85 µM | 15.5 µM | 16.1 µM | – | – | – | – | – | – | – | 129 µM |
| O=C(NOCc1ccccc1)c1cn(-c2ccc(Cl)cc2)nc1-c1ccccc1 | 8.35 µM | 13 µM | 10.8 µM | – | – | – | – | – | – | – | 51.9 µM |
| COc1cc2ncnc(Nc3ccc(F)c(Cl)c3)c2cc1OCCCN1CCOCC1 [GEFITINIB] | – | 2.86 µM | – | – | – | – | – | – | – | – | – |

Further lines, with some results ahead:

| GI50 (HeLa) | GI50 (A549) | GI50 (MCF7) | IC50 [2] | IC50 [3] | IC50 [4] | IC50 (Focal adhesion kinase 1) | IC50 [5] | IC50 (Aurora kinase A) | IC50 [6] | Compound | CC50 at 48 h [1] |
| --- | --- | --- | --- | --- | --- | --- | --- | --- | --- | --- | --- |
| 2.04 µM | 1.08 µM | 2.31 µM | – | – | – | – | – | – | – | Cc1ccc(-n2cc(C(=O)NOCc3ccc(Cl)cc3Cl)c(-c3ccccc3)n2)cc1 | 39.6 µM |
| 6.69 µM | 1.14 µM | 1.87 µM | – | – | – | – | – | – | – | Cc1ccc(-n2cc(C(=O)NOCc3ccccc3)c(-c3ccccc3)n2)cc1 | 40.8 µM |
| 11.8 µM | 5.94 µM | 16.1 µM | – | – | – | – | – | – | – | O=C(NOCc1ccccc1F)c1cn(-c2ccccc2)nc1-c1ccccc1 | 75.7 µM |
| 5.1 µM | 7.35 µM | 9.66 µM | – | – | – | – | – | – | – | O=C(NOCc1ccc(Cl)cc1Cl)c1cn(-c2ccccc2)nc1-c1ccccc1 | 40.2 µM |
| 36.4 µM | 8.33 µM | 11.4 µM | – | – | – | – | – | – | – | O=C(NOCc1ccccc1Cl)c1cn(-c2ccc(F)cc2)nc1-c1ccccc1 | 44.7 µM |
| 17.8 µM | 10.3 µM | 7.41 µM | – | – | – | – | – | – | – | O=C(NOCc1ccccc1Cl)c1cn(-c2ccccc2)nc1-c1ccccc1 | 82 µM |
| 1.18 µM | 0.26 µM | 2.11 µM | 610 nM | > 25 µM | > 25 µM | 15.6 µM | 91 nM | 8.3 µM | > 25 µM | Cc1ccc(-n2cc(C(=O)NOCc3ccccc3F)c(-c3ccccc3)n2)cc1 | 20.6 µM |
| 7.35 µM | 14 µM | 25.3 µM | – | – | – | – | – | – | – | O=C(NOCc1ccc(Cl)cc1Cl)c1cn(-c2ccc(F)cc2)nc1-c1ccccc1 | 45 µM |
| 6.11 µM | 10.4 µM | 15.3 µM | – | – | – | – | – | – | – | O=C(NOCc1ccccc1)c1cn(-c2ccc(F)cc2)nc1-c1ccccc1 | 217 µM |
| 5.75 µM | 3.83 µM | 2.57 µM | – | – | – | – | – | – | – | COc1ccc(-n2cc(C(=O)NOCc3ccc(Cl)cc3Cl)c(-c3ccccc3)n2)cc1 | 545 µM |
| 3.48 µM | 2.45 µM | 3.73 µM | – | – | – | – | – | – | – | COc1ccc(-n2cc(C(=O)NOCc3ccccc3Cl)c(-c3ccccc3)n2)cc1 | 586 µM |
| 4.68 µM | 0.38 µM | 2.64 µM | – | – | – | – | – | – | – | Cc1ccc(-n2cc(C(=O)NOCc3ccccc3Cl)c(-c3ccccc3)n2)cc1 | 38.7 µM |
